This note sets out measurements from the EternaBench riboswitch data.

This data set deals with MS2 coat protein. The experiment in a line: apparent Kd, MS2 coat protein; higher = weaker binding; RNA-MaP array; FMN 200 µM where present. In outline: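 Designs on Illumina sequencing-chip clusters, transcribed by stalled E. coli RNA polymerase, were exposed to SNAP-549-labelled MS2 coat protein in doubling steps from 0.7 or 1.5 nM up to 3 µM, without and then with constant ligand. The buffer held 100 mM Tris-HCl pH 7.5, 80 mM KCl, 4 mM MgCl2, BSA, DTT, yeast tRNA and Tween-20. Apparent Kd values are medians of filtered per-cluster binding-curve fits to green signal normalised to red-channel RNA signal and control-cluster median Fmax.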

Setting [1] is: designed as: OFF switch for flavin mononucleotide, no ligand.
Where [2] appears, read: ligand present: flavin mononucleotide, designed as: OFF switch for flavin mononucleotide.
Setting [3] is: designed as: ON switch for flavin mononucleotide, no ligand.
Where [4] appears, read: ligand present: flavin mononucleotide, designed as: ON switch for flavin mononucleotide.

In general, apparent Kd refers to the concentration giving half-maximal binding under the conditions of the assay.

“GGGUAGUGAGGAUAUCGUUGUUAGGAGGAGUAGGUAGGAGGCGAGAAGGCACAUGAGGAUCACCCAUGUAUGGA”: the “apparent Kd” value is 36.2 nM under setting [1] and 33.3 nM under setting [2].
For “CGAUGUUAUGCAGGAUAUCUCUCUUGAAUGCGGAGAGAAGGGCAUAGGGAGACAUACGCCUUAUUACAUGAGGAUCACCCAUGU”, the “apparent Kd” value is, setting by setting: under setting [1], 9.02 nM; under setting [2], 7.92 nM.
The like results for “GUGUAGUGAGGAUAUCGUUGUUAGGAGGAGAAGGUAGGAGGCGAGAAGGCACAUGAGGAUCACCCAUGUAUGAG” were, in that order, 35.1 nM and 23.7 nM.
The like results for “CUAUAUAAUACCUCAUGUACAUGAGGAUCACCCAUGUUAACUUAGGAUAUAUUUAUAUUAAUAGAGUAGAAGGAAGUACUAUUU” were, in that order, 22.1 nM and 17.4 nM.
Consider “UGUCGGAGCAGAGGAUAUUACAUGAGGAUCACCCAUGUAUGAACCAAUAGCUGGAAACAGCAAUGUAAGAAGGCCGCUCCGACA”, for which the “apparent Kd” value by setting is: under setting [1], 5.82 nM; under setting [2], 28.5 nM.
Turning to “GUAGCAUACCGAGGAUAUCUAACGACAAAGUCGACAUGAGGAUCACCCAUGUGGCGAAAGCCUUGGGAGAAGGCGGAAUGCUAC”, the “apparent Kd” value reads like this: under setting [3], 16.2 nM; under setting [4], 12.6 nM.
The like results for “GGUAUCUCCCGUGAGGAUAUGCGGCGUAGAACAUGAGGAUCACCCAUGUCCUUCGAAUGGGUUACGCAGAAGGCACGACGGUACC” were, in that order, 33.3 nM and 18.5 nM.
On to “AAUUGGAUGCAGAAGGCAUGGACGACUCGUCACAUUAACAUGAGGAUCACCCAUGUGAAAACACAUGAGGAUAUGCAUCCUAAA”, for which the “apparent Kd” value under setting [3] was found to be 17.5 nM and the “apparent Kd” value under setting [4] amounted to 6.41 nM.
Take “GGGUACAUGGGAGGAUAUCCUCAAGAGACAUGAGGAUCACCCAUGUAUUAUAAGCCGAAAGGCAUGGAGAAGGCCCAUGUACCG”: the “apparent Kd” value was determined as 62 nM under setting [3] and 19.1 nM under setting [4].
With “UGUGCAGAAGGAUAUGCGUAAGCUCGGUGACGAGCAGGUCUACAUGAGGAUCACCCAUGUAGAAGGUCUGUACU”, the “apparent Kd” value reads like this: under setting [1], 16.8 nM; under setting [2], 17.9 nM.
The like results for “CUUUUGUGAGGAUAUCAGUAGUAAUACAAUAGUAUUAUUACUGAGAAGGCACAUGAGGAUCACCCAUGUUCCUC” were, in that order, 40.9 nM and 125 nM.
In the case of “CAAUUCGCACAGAAGGGUGACAUGAGGAUCACCCAUGUAGCGUGGCACUCAGGAGGAGCCACGCCACAGGAUAUGUGCGGGCAC”, the “apparent Kd” value runs as follows: under setting [3], 33.4 nM; under setting [4], 33.8 nM.
Taken in the same sequence, the figures for “GUGGCCCAGGCACAGGAUAUGUUUCUCGUAACAUGAGGAUCACCCAUGUGCCUAUGAGAUUUAAUGCAGAAGGGUGCACGCCACG” were 135 nM and 18.4 nM.
Consider “GCAGGAUAAGUCAGGAUAUACCUAUGGAUACAUAGGUAGAAGGGACAUGAGGAUCACCCAUGUGCCUCGCCUGC”, for which the “apparent Kd” value runs as follows: under setting [1], 14.5 nM; under setting [2], 37.4 nM.
As for “CUGCGUCGUGUUAGGAUAUCCAGCGGUGCGCGCCAGGAGAAGGAACAUGAGGAUCACCCAUGUAAACCGAUGGC”, the “apparent Kd” value is, setting by setting: under setting [1], 12.4 nM; under setting [2], 13.4 nM.
Take “CGGUGACGUGUAGGAUAUGGCGCUGGGUUUUGGCCAGAAGGACAUGAGGAUCACCCAUGUGGUAGAGGGCUGGCGGCCGCCCGU”: the “apparent Kd” value under setting [2] was 108 nM.
On to “AGCUAAAUGUCAGGAUAUGCCCGCCAGGUGGAAGCAGAAGGGACAUACCAGACAUGAGGAUCACCCAUGUAAACUGGGUAAGAA”, for which the “apparent Kd” value reads like this: under setting [3], 142 nM; under setting [4], 126 nM.
As to “GUGCACAUUCGAGGAUAUCGGAGAGGAGUCCUUCGAGAAGGCGAUUCGUGCUGUGUUAUUCUGGACAUGAGGAUCACCCAUGUG”, the “apparent Kd” value under setting [3] came to 50.8 nM and the “apparent Kd” value under setting [4] stood at 27.8 nM.
Regarding “GAGGGACAUGAGGAUCACCCAUGUGGUAAAUUUAAAGGAUAUUAGUGUGGGAAAGUAGGGUAAGAAGGUUGAUUGG”, the “apparent Kd” value by setting is: under setting [3], 94.8 nM; under setting [4], 80.1 nM.
Turning to “CUGGUGUCAGGAUAUGCAUAGCAGUGACCGGAACCCGGUCAGCAGAAGGGACAUGAGGAUCACCCAUGUUAAUA”, the “apparent Kd” value reads like this: under setting [1], 24.2 nM; under setting [2], 57.7 nM.
For the sequence “UAUAAUACAUAGGAUAUCGAAUAAAUCAUUUAACGAGAAGGAUGAACAUGAGGAUCACCCAUGUGGUAUCAUGG”, the “apparent Kd” value runs as follows: under setting [1], 263 nM; under setting [2], 241 nM.
The like results for “AGAAGACAUGAGGAUCACCCAUGUAAGGAUAUUGGAGGUUAGGGAUGCUGGAGUUGGACAAGAAGGUACAGGUG” were, in that order, 52.8 nM and 50.9 nM.
“UGAGCAAGAGGAUAUACAAGGCGUGCGUGAGCACGAGGUUUACAUGAGGAUCACCCAUGUAGAAGGCUUGUUCU”: the “apparent Kd” value by setting is: under setting [1], 16.3 nM; under setting [2], 34.4 nM.
Consider “UUUACAUUACGAGGAUAUCAUUUAUUUCAUGUUUGAGAAGGCGUUUUUUUUAUUACCUUACAUGAGGAUCACCCAUGUUUCUUU”, for which the “apparent Kd” value under setting [3] is 35.8 nM and the “apparent Kd” value under setting [4] came to 21.8 nM.
The like results for “GUAUAUCACUUAGGAUAUCUAUAAUUUAUUGAAACAUGAGGAUCACCCAUGUUCAUAAAUUUAUAGGAGAAGGGAGUGAUAUAC” were, in that order, 4.22 nM and 4.37 nM.
Consider “UCGAUGUAAGAGAAGGAGGACUUCAUGAGGAUCACCCAUGUGUUAGUACUUAGGAUAUUUGACAACAUGAGGAUCACCCAUGUC”, for which the “apparent Kd” value under setting [3] came to 64.3 nM and the “apparent Kd” value under setting [4] amounted to 61.6 nM.
For “GGUGCCAUGUAGAAGGCAGAUCUGAUUCAGAUCUGAGGAUAUACAUGAGGAUCACCCAUGUAAAGGCUCCGCACGAGAGUGCAA”, the “apparent Kd” value reads like this: under setting [1], 14.9 nM; under setting [2], 41.7 nM.
Taken in the same sequence, the figures for “CUUUAUAAUACCUCAUGUACAUGAGGAUCACCCAUGUUAACUAAGGAUAUAUAUAAAUUAAUAAUGUAGAAGGUAGUACUAUUU” were 17.3 nM and 14.8 nM.
On to “UGGUUGGGAGGAUAUCCAAUAUAUGACAUGAGGAUCACCCAUGUUUCCACUCGUACCUCCGGAGAAGGCCCUUCCA”, for which the “apparent Kd” value amounted to 23.1 nM under setting [1] and 22 nM under setting [2].
For “UCAGGCUUCGAGAAGGACAUGAGGAUCACCCAUGUGCGUGUGAAGCAGCCGUGAGGCUGCAUCAUGUAGGAUAUCGGAGUCUGG”, the “apparent Kd” value under setting [1] is 74 nM and the “apparent Kd” value under setting [2] amounted to 583 nM.
For “CCGACCUUGGCAGGAUAUAGACUCGAAGUUGAUCCCGCCGAUGGAGACAUGAGGAUCACCCAUGUCUAGAAGGGCCAGUCGAAA”, the “apparent Kd” value by setting is: under setting [1], 14.3 nM; under setting [2], 46.1 nM.
Consider “GUCGUGCGGCUUUGCUGUACGAGUACAUGAGGAUCACCCAUGUAGGAUAUGGUUCGCUUUGCGUGCCAGAAGGGCGUGCGUUGU”, for which the “apparent Kd” value by setting is: under setting [1], 28.7 nM; under setting [2], 28.1 nM.
Take “UGUUGUAUUACAGGAUAUCUAUUAUUUUAAUUUAGAGAAGGGUAUUCACAUGAGGAUCACCCAUGUAUAUACGAGGAAGUUGUG”: the “apparent Kd” value runs as follows: under setting [3], 52.9 nM; under setting [4], 57.2 nM.
As for “CAUUCAAGCCAGAAGGAGUACACUACAUGAGGAUCACCCAUGUCUAAUACUAGGAUAUGGGCAUCUGGUAAUGUCUAAGGUGCG”, the “apparent Kd” value amounted to 111 nM under setting [3] and 128 nM under setting [4].
For the sequence “UAAGUCGGAAGAUAAUAAUGAAUACAUGAGGAUCACCCAUGUAAGGAUAUGCAGUGGAAUACACUGCAGAAGGUACAUACCGAC”, the “apparent Kd” value amounted to 16.1 nM under setting [1] and 21.4 nM under setting [2].
For the sequence “CCAUGACAAAGUCAUGGAUUACGAACAUGAGGAUCACCCAUGUAGGAUAUGCUACUCAAAGAGUAGCAGAAGGACAUGUGUCUU”, the “apparent Kd” value stood at 32.9 nM under setting [1] and 165 nM under setting [2].
With “CGUCCUUAGUGAGGAUAUCAGAAAAUACGGAAAUGAGAAGGCACAUGAGGAUCACCCAUGUAAAUAACGGCCGGCCUUGGCAGC”, the “apparent Kd” value is, setting by setting: under setting [1], 6.26 nM; under setting [2], 13.4 nM.
Turning to “UGGUGAAGUGUAGGAUAUGGAGAUGGGUUUUGGCCAGAAGGACAUGAGGAUCACCCAUGUGGUAGAGGGUUGGUGGUAGCUCCU”, the “apparent Kd” value is, setting by setting: under setting [1], 36.2 nM; under setting [2], 31.7 nM.
“GUCACGAAUGUAGGAUAUCGAGUGGAAUACACUCGAGAAGGACAUGAGGAUCACCCAUGUCAAAUGAAAGAUAAUAAACGUGAC”: the “apparent Kd” value runs as follows: under setting [1], 14.6 nM; under setting [2], 18.8 nM.
As to “CUCAAACAUGAGGAUCACCCAUGUGUUGUCAUGGGAGGAUAUCCCAGUUCGUUGUAGUCGGGAGAAGGCCUAUGUC”, the “apparent Kd” value is, setting by setting: under setting [3], 67.4 nM; under setting [4], 28.6 nM.
Consider “AAUAACAGAGGAUAUACUAUUUUAUGUAUUUAUUAUUUUGAACAUGAGGAUCACCCAUGUAGAAGGCUGAAUAA”, for which the “apparent Kd” value by setting is: under setting [1], 22.7 nM; under setting [2], 21.7 nM.
In the case of “UUAAGGGACUGAGGAUAUACAUGAAUUAUUUUUGUAGAAGGCAGAUUGUUAGUUUAUUCACUAUACAUGAGGAUCACCCAUGUU”, the “apparent Kd” value reads like this: under setting [1], 27.4 nM; under setting [2], 20.1 nM.
Take “CCCUCAACAUGAGGAUCACCCAUGUAGGAUAUCGCUAUUGUAAUCAUGAAACAUGAUUACAAUAGCGAGAAGGACAUAUGACCC”: the “apparent Kd” value worked out at 21.5 nM under setting [1] and 99.6 nM under setting [2].
The like results for “UCGACCCUAGGAUAUACAUGAGGAUCACCCAUGUUUGUCGAAGAACGAACAGUCCUCAGUAGAAGGAGGACGAA” were, in that order, 22.3 nM and 23.8 nM.
Take “GUGGUGUAGAUACAGGAUAUGUUGCUCGUAACAUGAGGAUCACCCAUGUAUCUAUGAGAAUAAAUGCAGAAGGGUGCACACCACU”: the “apparent Kd” value came out at 549 nM under setting [3] and 30.1 nM under setting [4].
As to “CUUUCGUGAGGAUAUGUGGCUUCGAUCGUGAAAACGAGGCUACAGAAGGCACAUGAGGAUCACCCAUGUUCCUC”, the “apparent Kd” value by setting is: under setting [1], 34.4 nM; under setting [2], 454 nM.
“CCGGAAAUAGAGGAUAUAGGAGUCGAUAGACUCCUAGAAGGCUAUACAUGAGGAUCACCCAUGUGUCCUACCGG”: the “apparent Kd” value under setting [1] was found to be 17.4 nM and the “apparent Kd” value under setting [2] came out at 39.6 nM.
Taken in the same sequence, the figures for “UACCUGAGGCAAAGCUUUAGGUAUACAUGAGGAUCACCCAUGUAGGAUAUGGUAGGCCUUGCUUACCAGAAGGACAUGUUAAUU” were 23.5 nM and 76.1 nM.
